Test results reported in PubChem BioAssay.
Unmarked numbers belong to inactive results.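 Rule for the calls: active = viability at or below 30% in both replicate assays; inconclusive = viability at or below 30% in just one of the two assays; inactive = the rest.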

Test: HUVEC growth inhibition – cell-based, human, primary screen (AID 575);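 note: 100% = median of untreated cell wells with 0.1% DMSO on each plate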
Conditions: HUVEC proliferation, CellTiter-Glo luminescence, 72 h; at 10 µM; stronger effect = lower value
Procedure, shortened: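 Assay system: Primary human umbilical vein endothelial cells | Quantity: 1250 cells per well | Medium: Supplemented EBM, 2% fetal bovine serum | Detection: CellTiter-Glo luminescence measuring cellular ATP | Read-out: % viability vs DMSO wells | Plate: Collagen-coated 384-well format | Times: 72 h exposure, 37 °C, 5% CO2, 30 min RT equilibration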

Row | SMILES | viability [%]
1 | COC(=O)c1ccc(CSc2nc(-c3ccc(OC)cc3)nc3c2c(=O)n(C)c(=O)n3C)o1 | 85.8
2 | COC(=O)c1[nH]c2cc(OC)ccc2c1NC(=O)CN1CCOCC1 | 95
3 | NC(=O)CSc1nnc(-c2ccc(O)cc2)n1Cc1ccco1 | 105
4 | COc1ccccc1NC(=O)C1=C(C)Nc2nc(CCCO)nn2C1c1cccnc1 (stereo unspecified) | 95.7
5 | CCOc1ccc(NC(=O)c2ccc3c(c2)N(Cc2ccc(F)cc2)C(=O)CS3=O)cc1 (stereo unspecified) | 70.4
6 | CCn1c(=O)cc(OCC(=O)NC2CCCCC2)c2ccccc21 | 91.5
7 | COc1ccc(OC)c(C(=O)CSc2nnc(-c3ccc(OC)c(OC)c3)o2)c1 | 75.9
8 | Cc1nc(Nc2nc(=O)c3ccccc3n2C)nc2c(C)cccc12 | 89.5
9 | CC(C)(C)OC(=O)NCCc1nnc(SCC(=O)c2ccc(Cl)cc2)o1 | 93.1
10 | CCSc1nnc(NC(=O)C2CCCN(S(=O)(=O)c3cnc[nH]3)C2)s1 (stereo unspecified) | 89.9
11 | O=C1CC(Cc2ccccc2)C(=O)N1CCCn1ccnc1 (stereo unspecified) | 103
12 | Cc1ccc(CSC2=NCCN2C(=O)c2ccco2)cc1 | 92.8
13 | O=C1c2ccccc2C(=O)N1Cc1nc2ccccc2c(=O)n1CCN1CCOCC1 | 111
14 | c1cn(CC2(Cn3ccnc3)COC2)cn1 | 83
15 | c1cncc(-c2nnc3n2N=C(c2cccs2)CS3)c1 | 78.2
16 | CCOC(=O)N1CCN(c2c(N3CCc4ccccc4C3)c(=O)c2=O)CC1 | 99.9
